ChEMBL document CHEMBL1152770, “Inhibitors of hepatitis C virus polymerase: synthesis and biological characterization of unsymmetrical dialkyl-hydroxynaphthalenoyl-benzothiadiazines” (J Med Chem, 2009)

Assays:
Nucleic Acid [1] = assay: Ratio of drug level in rat liver after 12 hrs to EC50 for HCV isolate Con1 in presence of 40% human serum; format: tissue-based
Nucleic Acid [2] = assay: Ratio of drug level in rat liver after 6 hrs to EC50 for HCV isolate Con1 in presence of 40% human serum; format: tissue-based
[3] = Drug level in rat liver at 5 mg/kg, po after 6 hrs; format: ADME, organism-based; design: dose 5 mg/kg, route oral; details: read-out: Drug uptake
In short: (§1)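 Rats dosed orally at 5 mg/kg, four groups, sacrificed at 6 and 12 h. Plasma and liver homogenate extracted by acetonitrile protein precipitation with internal standard and quantified by LC-MS (negative-ion MRM). Liver/plasma ratio taken from the two concentrations.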

[4] = Ratio of drug level in liver to plasma in rat at 5 mg/kg, po after 12 hrs; format: ADME, organism-based; design: dose 5 mg/kg, route oral; in short: as §1
[5] = Drug level in rat liver at 5 mg/kg, po after 12 hrs; format: ADME, organism-based; design: dose 5 mg/kg, route oral; details: read-out: Drug uptake; in short: as §1
[6] = Plasma concentration in rat at 5 mg/kg, po after 6 hrs; format: ADME, organism-based; design: dose 5 mg/kg, route oral
In short: (§2)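 Vehicle DMSO:PEG400 (10:90, v/v). Dosing at 5 mg/kg in rat and monkey; dog 5 mg/kg or 2.5 mg/kg. Protein precipitation with acetonitrile, then LC-MS/MS in negative-ion MRM (m/z 516.2→437.0) against spiked standards with internal standard.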

[7] = Ratio of drug level in liver to plasma in rat at 5 mg/kg, po after 6 hrs; format: ADME, organism-based; design: dose 5 mg/kg, route oral; in short: as §1
[8] = Plasma concentration in rat at 5 mg/kg, po after 12 hrs; format: ADME, organism-based; design: dose 5 mg/kg, route oral; in short: as §2
[9] = Solubility in polyethylene glycol 400 at 25 deg C; format: physicochemical
In short: (§3)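 Equilibrium solubility in PEG 400, in 50 mM citrate buffer pH 4 or in 50 mM phosphate buffer pH 7.4. Buffers brought to ionic strength 0.155 M with NaCl. Vials rotated at 25 °C for 4 days, final pH measured, then supernatant assayed by reverse-phase HPLC at 262 nm against a linear standard curve.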

[10] = n-Octanol-phosphate buffer distribution coefficient, log D at pH 7.4; format: physicochemical
In short: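 Compound was dissolved in n-octanol and mixed with 50 mM phosphate buffer, isotonic with NaCl, pH 7.4. The mixture was tumbled at 25 °C, 25 rpm, for 2-3 days, then centrifuged to split the phases. Each phase was assayed by reverse-phase HPLC (UV 262 nm) against a linear standard curve. D is the octanol/buffer concentration ratio.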

[11] = Aqueous solubility in 50 mM phosphate buffer at pH 7.4; format: physicochemical; in short: as §3
[12] = Volume of distribution at steady state in rat at 5 mg/kg, iv; format: ADME, organism-based; design: dose 5 mg/kg, route intravenous; details: in vivo, read-out: Vdss
In short: (§4)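 Single intravenous dose. Heparinized plasma sampled at 0.1, 0.25, 0.5, 1, 2, 4, 6, 9, 12 and 24 h, plus 3 and 15 h in dog. Drug was isolated by acetonitrile protein precipitation and quantified by LC-MS in negative-ion MRM mode (m/z 516.2→437.0) against an internal standard. Concentrations came from unweighted linear regression of spiked standards.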

[13] = Inhibition of HCV isolate BK NS5B polymerase after 3 hrs by scintillation counting
[14] = Elimination half life in rat at 5 mg/kg, iv; format: ADME, organism-based; design: dose 5 mg/kg, route intravenous; details: in vivo, read-out: beta t1/2 (converted); in short: as §2
[15] = Elimination half life in monkey at 5 mg/kg, iv; format: ADME, organism-based, Macaca mulatta; design: dose 5 mg/kg, route intravenous; details: rhesus monkey, in vivo, read-out: beta t1/2 (converted); in short: as §2
[16] = Metabolic stability in monkey liver microsomes assessed as intrinsic clearance; format: ADME, Macaca mulatta, Microsome; details: rhesus monkey
Hepatitis C virus [17] = assay: Ratio of EC50 for HCV isolate Con1 in presence of 40% human serum to EC50 for HCV isolate Con1; format: functional, Hepacivirus hominis
In short: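 Genotype 1b-con1 subgenomic replicon in Huh-7 cells. Four-day incubation with inhibitor in medium with 5% FBS, with or without 40% human serum. EC50 from the fall in HCV RNA copy number by real-time PCR. Ratio is EC50 with serum over EC50 without.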

[18] = Plasma clearance in dog at 5 mg/kg, iv; format: ADME, organism-based, Canis lupus familiaris; design: dose 5 mg/kg, route intravenous; in short: as §2
[19] = Metabolic stability in dog hepatocytes assessed as intrinsic clearance; format: ADME, cell-based, Canis lupus familiaris, Liver, Hepatocyte
[20] = Metabolic stability in human liver microsomes assessed as intrinsic clearance; format: ADME, Microsome
[21] = Terminal phase volume of distribution in dog at 5 mg/kg, iv; format: ADME, organism-based, Canis lupus familiaris; design: dose 5 mg/kg, route intravenous; details: in vivo, read-out: Vbeta; in short: as §2
[22] = Terminal phase volume of distribution in monkey at 5 mg/kg, iv; format: ADME, organism-based, Macaca mulatta; design: dose 5 mg/kg, route intravenous; details: rhesus monkey, in vivo, read-out: Vbeta; in short: as §4
[23] = Terminal phase volume of distribution in rat at 5 mg/kg, iv; format: ADME, organism-based; design: dose 5 mg/kg, route intravenous; details: in vivo, read-out: Vbeta; in short: as §4
[24] = Volume of distribution at steady state in monkey at 5 mg/kg, iv; format: ADME, organism-based, Macaca mulatta; design: dose 5 mg/kg, route intravenous; details: rhesus monkey, in vivo, read-out: Vdss; in short: as §4
[25] = Metabolic stability in monkey hepatocytes assessed as intrinsic clearance; format: ADME, cell-based, Macaca mulatta, Liver, Hepatocyte; details: rhesus monkey
[26] = Metabolic stability in rat liver microsomes assessed as intrinsic clearance; format: ADME, Microsome
Hepatitis C virus [27] = assay: Antiviral activity against HCV 1a containing chimeric genotype 1a-H77/1b-con1 subgenom in human Huh7 cells assessed as reduction in viral RNA after 4 days by RT-PCR; details: subtype 1a, Huh-7, 96 h
[28] = AUC in rat at 5 mg/kg, iv; format: ADME, organism-based; design: dose 5 mg/kg, route intravenous; details: plasma; in short: as §2
Hepatocyte [29] = assay: Metabolic stability in rat hepatocytes assessed as intrinsic clearance; format: ADME, cell-based, Liver
[30] = AUC in dog at 5 mg/kg, iv; format: ADME, organism-based, Canis lupus familiaris; design: dose 5 mg/kg, route intravenous; details: plasma; in short: as §2
[31] = Plasma clearance in monkey at 5 mg/kg, iv; format: ADME, organism-based, Macaca mulatta; design: dose 5 mg/kg, route intravenous; details: rhesus monkey; in short: as §2
[32] = Elimination half life in dog at 5 mg/kg, iv; format: ADME, organism-based, Canis lupus familiaris; design: dose 5 mg/kg, route intravenous; details: in vivo, read-out: beta t1/2 (converted); in short: as §2
[33] = Cytotoxicity against human HuH7 cells by MTT assay; format: cell-based, Huh-7; details: read-out: TD50 (the source's name)
In short: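 Cytotoxicity in Huh-7 replicon cultures measured by MTT colorimetric assay after the four-day incubation.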

[34] = AUC in monkey at 5 mg/kg, iv; format: ADME, organism-based, Macaca mulatta; design: dose 5 mg/kg, route intravenous; details: rhesus monkey, plasma; in short: as §2
Hepatocyte [35] = assay: Metabolic stability in human hepatocytes assessed as intrinsic clearance; format: ADME, cell-based, Liver
Hepatitis C virus [36] = assay: Antiviral activity against HCV isolate Con1 in human Huh7 cells assessed as reduction in viral RNA after 4 days by RT-PCR; details: isolate Con1, Huh-7, 96 h
[37] = Plasma clearance in rat at 5 mg/kg, iv; format: ADME, organism-based; design: dose 5 mg/kg, route intravenous; in short: as §2
[38] = Inhibition of HCV isolate H77 NS5B polymerase after 3 hrs by scintillation counting
[39] = Volume of distribution at steady state in dog at 5 mg/kg, iv; format: ADME, organism-based, Canis lupus familiaris; design: dose 5 mg/kg, route intravenous; details: in vivo, read-out: Vdss; in short: as §4
[40] = Metabolic stability in dog liver microsomes assessed as intrinsic clearance; format: ADME, Canis lupus familiaris, Microsome

CC(C)(C)CC[C@@]1(C)C(=O)C(C2=NS(=O)(=O)c3cc(NS(C)(=O)=O)ccc3N2)=C(O)c2ccccc21 [listing 1 of 2 here]
Ratio (Nucleic Acid [1]): 270 | Ratio (Nucleic Acid [2]): 1400

CC(C)(C)CC[C@@]1(C)C(=O)C(C2=NS(=O)(=O)c3cc(NS(C)(=O)=O)ccc3N2)=C(O)c2ccccc21 [listing 2 of 2 here]
concentration at 6 h [3]: 21800 ng/g | Kp at 12 h [4]: 20 | concentration at 12 h [5]: 4190 ng/g | concentration at 6 h [6]: 2240 nM | Kp at 6 h [7]: 17 | concentration at 12 h [8]: 320 nM

CS(=O)(=O)Nc1ccc2c(c1)S(=O)(=O)N=C(c1c([O-])c3ccccc3n(NC3CCC3)c1=O)N2.[Na+]
solubility [9]: > 191.8 mg/mL | logD [10]: 1.45 | solubility [11]: < 0.07 µg/mL

CC(C)CC[C@@]1(C)C(=O)C(C2=NS(=O)(=O)c3cc(NS(C)(=O)=O)ccc3N2)=C([O-])c2ccccc21.[Na+]
Vd [12]: 1.72 L/kg | IC50 [13]: 0.9 nM | half-life [14]: 1.2 h | half-life [15]: 0.7 h | concentration at 6 h [3]: 3800 ng/g | microsomal CLint [16]: 62 µL/min/mg | Ratio EC50 (Hepatitis C virus [17]): 14 | clearance [18]: 7.33 mL/min/kg | CL [19]: 2.2 µL/min/mg | microsomal CLint [20]: 29.6 µL/min/mg | Vd [21]: 1.74 L/kg | concentration at 12 h [5]: 1430 ng/g | Vd [22]: 0.5 L/kg | Vd [23]: 1.97 L/kg | Vd [24]: 0.19 L/kg | CL [25]: 29.2 µL/min/mg | microsomal CLint [26]: 36.3 µL/min/mg | EC50 (Hepatitis C virus [27]): 11 nM | AUC [28]: 5200 ng·h/mL | CL (Hepatocyte [29]): 9 µL/min/mg | AUC [30]: 11800 ng·h/mL | clearance [31]: 8.5 mL/min/kg | half-life [32]: 2.7 h | CC50 [33]: 35300 nM | AUC [34]: 10200 ng·h/mL | CL (Hepatocyte [35]): 6.8 µL/min/mg | EC50 (Hepatitis C virus [36]): 3 nM | clearance [37]: 16 mL/min/kg | IC50 [38]: 1.3 nM | Vd [39]: 1.1 L/kg | microsomal CLint [40]: 3.5 µL/min/mg
